Source: article PMC8849394 (Science Advances, 2022)
Ends that are not written are not given here. * marks the point of attachment. FITC = O=C1OC2(c3ccc(O)cc3Oc3cc(O)ccc32)c2ccc(NC(=S)*)cc21

Experiments:
[1] = target: rhodamine-labeled MLL peptide (MLL25); assay: fluorescence polarisation
[2] = target: FITC-labeled MYB peptide (MYB25); assay: fluorescence polarisation
[3] = test system: interaction between CREB1 and the KIX domain of EP300; settings: cited from earlier work
[4] = test system: human NSCLC (lung adenocarcinoma) cell lines; assay: MTT cell viability / short-term proliferation, human NSCLC lines; assay type: cell-based; settings: for growth of NSCLC cells under BRD/HAT inhibitors: MTT
human SCLC cell lines [5] = assay: Soft agar colony formation, human SCLC lines; assay type: cell-based; settings: 2 μM in DMSO; H69, H209, H524; n = 3
[6] = test system: interaction between CREB1 and the KIX domain of CREBBP; settings: cited from earlier work
human SCLC cell lines [7] = assay: MTT cell viability / short-term proliferation, human SCLC lines; assay type: cell-based
[8] = test system: human NSCLC (lung adenocarcinoma) cell lines; assay: Soft agar colony formation, human NSCLC lines; assay type: cell-based; settings: 2 μM in DMSO; H1650 (fig. S8A); n = 3
[9] = target: purified KIX domain of CREBBP (Mus musculus, UniProt P45481); assay: FP assay, direct binding of fluorophore-labeled peptides to CREBBP KIX
Procedure, shortened: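 CREBBP KIX domain (87 residues, 585-672) was expressed from pMAL-c5E in E. coli Rosetta (DE3) and purified by affinity then anion-exchange chromatography. FP probes were N-terminally FITC-labelled MYB peptide and rhodamine-labelled MLL peptide, each at 0.5 µM, in 50 mM Hepes (pH 7.5) with 50 mM NaCl. Plates were incubated 30 min in the dark at room temperature, then read for polarization.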

mouse SCLC cells (RP-1) = assay: MTT cell viability, mouse SCLC cells RP-1; assay type: cell-based; settings: RP-1, MTT, n = 3
Procedure, shortened: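 Murine SCLC cells derived from Rb1/Trp53-mutant mouse lung tumors are grown in RPMI1640 with 10% bovine growth serum. Cells are seeded at 1×10^4 per well and treated with bromodomain- or HAT-domain-targeting test compounds. Over 0 to 4 or 6 days, MTT (0.5 mg/ml final) is added for 4 h at 37°C and OD is read at 590 nm, minus a vehicle blank. Triplicates; n = 3.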

EP300 = assay: Anti-FLAG immunoprecipitation/immunoblot for EP300 in H524 cell extracts; assay type: cell-based, human; settings: FLAG-tagged M/M, IP relative to input, n = 3
Procedure, shortened: (§1)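 H524 cells express FLAG-tagged M/M fusion peptide from a doxycycline-inducible promoter. Cells are lysed in RIPA (pH 8.0, with protease inhibitors). Lysates are immunoprecipitated with anti-FLAG or control IgG overnight at 4°C, then protein A/G agarose is added for 4 h at 4°C. Eluates are immunoblotted for FLAG, EP300 and CREBBP. IP band intensity is expressed relative to 5% input; n = 3; unpaired t test.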

H209 SCLC cells = assay: RNA sequencing, GSEA and KEGG analysis, H209 cells; assay type: cell-based, human
Procedure, shortened: (§2)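 SCLC cells express M/M or M/M-5A peptide under a doxycycline-inducible promoter. mRNA is oligo(dT)-purified from 500 ng total RNA, and 100-bp single-end reads are sequenced on an Illumina NextSeq2000. Differential expression signatures come from comparing TPM between experimental and control groups. GSEA is run on the signature using Molecular Signatures Database v7.4 gene sets.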

H524 SCLC cells = assay: RNA sequencing, GSEA and KEGG analysis, H524 cells; assay type: cell-based, human; settings: H524, M/M vs M/M-5A
Procedure, shortened: as §2

CREBBP = assay: Anti-FLAG immunoprecipitation/immunoblot for CREBBP in H524 cell extracts; assay type: cell-based, human; settings: FLAG-tagged M/M, IP relative to input, n = 3
Procedure, shortened: as §1

A627D EP300 KIX = A627D EP300 KIX (human, UniProt Q09472 565-652, A627D); assay: fluorescence polarisation
EP300 KIX domain = EP300 KIX domain (human, UniProt Q09472 565-652); assay: fluorescence polarisation
Chain of EP300 KIX domain (Q09472 565-652): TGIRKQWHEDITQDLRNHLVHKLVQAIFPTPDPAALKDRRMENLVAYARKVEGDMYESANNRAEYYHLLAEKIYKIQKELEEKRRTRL

Chain of A627D EP300 KIX (Q09472 565-652 A627D): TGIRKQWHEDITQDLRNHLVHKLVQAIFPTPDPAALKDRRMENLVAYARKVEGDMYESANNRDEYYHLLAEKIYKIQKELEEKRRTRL
Chain of purified KIX domain of CREBBP (P45481 585-672): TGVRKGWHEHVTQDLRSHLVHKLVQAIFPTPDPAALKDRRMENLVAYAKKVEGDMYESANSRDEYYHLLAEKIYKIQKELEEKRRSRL

CREBBP KIX domain (from UniProt Q92793 585-672) (domain or fragment)
Kd [1]: 94 µM | Kd [2]: 22 µM

O=C(Nc1ccc(Cl)cc1)c1cc2ccccc2cc1OP(=O)(O)O [KG-501, 2-naphthol-AS-E-phosphate]
inhibition of CREB1-EP300 KIX interaction [3]: shown to inhibit the interaction between CREB1 and the KIX domains of EP300 and CREBBP | short-term growth of NSCLC lines, KG-501 ([4]; in culture): did not have a significant effect on NSCLC cell lines | soft agar colony formation of SCLC lines, KG-501 (human SCLC cell lines [5]): inhibited the short-term growth of SCLC lines in culture and colony formation in soft agar | inhibition of CREB1-CREBBP KIX interaction [6]: shown to inhibit the interaction between CREB1 and the KIX domains of EP300 and CREBBP | short-term growth of SCLC lines, KG-501 (human SCLC cell lines [7]; in culture): inhibited the short-term growth of SCLC lines in culture | soft agar colony formation of NSCLC lines, KG-501 [8]: did not have a significant effect on NSCLC cell lines

SDDGNILPSDIMDFVLKNTPSMQAL [MLL25]
Kd [9]: 94 ± 11 µM

CCC(=O)N1CCOc2c(cc(-c3ccc(OC)c(OC)c3)cc2OC[C@H]2CCCN(C)C2)C1 [I-CBP112]
growth of NSCLC cells under BRD/HAT inhibitors ([4]; n = 3): dose-dependent effects on NSCLC lines | growth of mouse SCLC cells (mouse SCLC cells (RP-1)): did not have any significant effect on the growth | growth of human SCLC cells under BRD/HAT inhibitors (human SCLC cell lines [7]; MTT, n = 3): either insignificant or modest

COc1ccc(CCc2nc3cc(-c4c(C)noc4C)ccc3n2C[C@H](C)N2CCOCC2)cc1Cl [SGC-CBP30]
growth of NSCLC cells under BRD/HAT inhibitors ([4]; n = 3): dose-dependent effects on NSCLC lines | growth of mouse SCLC cells (mouse SCLC cells (RP-1)): did not have any significant effect on the growth | growth of human SCLC cells under BRD/HAT inhibitors (human SCLC cell lines [7]; MTT, n = 3): either insignificant or modest

D647A CREBBP KIX domain (from UniProt Q92793 585-672) (domain or fragment)
Kd [2]: 6.7 µM

CC1=NN(c2ccc(C(=O)O)cc2)C(=O)/C1=C\c1ccc(-c2cc(C)c(C)cc2[N+](=O)[O-])o1 [C646]
growth of NSCLC cells under BRD/HAT inhibitors ([4]; n = 3): dose-dependent effects on NSCLC lines | growth of mouse SCLC cells (mouse SCLC cells (RP-1)): did not have any significant effect on the growth | growth of human SCLC cells under BRD/HAT inhibitors (human SCLC cell lines [7]; MTT, n = 3): either insignificant or modest

H-SDDGNILPSDIMDFVLKNTPSMQALGESGGDEDPEKEKRIKELELLLMSTENELKGQQAL-OH [M/M]
binding to EP300 in cells (EP300): confirmed the binding of M/M to both EP300 and CREBBP | preference EP300 over CREBBP in cells (EP300): bound preferentially to EP300 than to CREBBP | growth of lung adenocarcinoma cells, MTT ([4]; doxycycline-inducible lentiviral expression of peptide, n = 3): did not detectably affect the growth of lung adenocarcinoma cell lines | gene set enrichment (GSEA), TF target genes (H209 SCLC cells; H209, M/M vs M/M-5A): significantly enriched in the gene sets related to MYB, ATF4, CREB1, and CREBP1/JUN targets | KEGG pathway small cell lung cancer (H209 SCLC cells; M/M-expressing H209 vs M/M-5A): down-regulated in M/M-expressing H209 cells | gene set enrichment (GSEA), TF target genes (H524 SCLC cells): significantly enriched in the gene sets related to MYB, ATF4, CREB1, and CREBP1/JUN targets | short-term proliferation of SCLC cells (human SCLC cell lines [7]; doxycycline-inducible lentiviral expression of peptide, MTT, n = 3): inhibited the short-term proliferation | binding to CREBBP in cells (CREBBP): confirmed the binding of M/M to both EP300 and CREBBP

B1: FITC-labeled MYB peptide (MYB25) (peptide)
peptide: {FITC}-KEKRIKELELLLMSTENELKGQQAL
Kd (A627D EP300 KIX): 23 ± 6.2 µM | Kd (EP300 KIX domain): 3.8 ± 0.2 µM

B2: rhodamine-labeled MLL peptide (MLL25) (peptide)
peptide: SDDGNILPSDIMDFVLKNTPSMQAL
modifications: also: rhodamine label
Kd (A627D EP300 KIX): 80 ± 8.5 µM | Kd (EP300 KIX domain): 40 ± 14 µM
